Activity calls are given as the source filed them. No cut-off for these calls is given here.
Experiments:
[1] = species on record: Cavia porcellus; experiment: Maximum increase in coronary flow in isolated guinea pig heart at a dose of 10 ug.; assay type: functional
Procedure, shortened: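 Langendorff-perfused isolated guinea pig heart with oxygenated (95% O2/5% CO2) Krebs-Henseleit fluid at 34 ± 1 °C and 60 cm H2O perfusion pressure. Compound dissolved in propylene glycol at 100 µg/mL and infused at 0.1 mL/min. Coronary flow recorded by electromagnetic flow meter before and after infusion, expressed as percent gain. Mean ± SE of five experiments.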

[2] = species on record: Cavia porcellus; experiment: Effect on maximum increase in coronary flow in isolated guinea pig heart at a dose of 10 (ug/heart); Inactive; assay type: functional
[3] = system: Canis familiaris; experiment: Compound was tested for max increase in blood flow through cicumflex branch of left coronary artery, 30 min after administration; assay type: functional, Canis lupus familiaris
Procedure, shortened: (§1)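 Anesthetized dogs (12-22 kg; pentobarbital sodium 35 mg/kg ip, supportive respiration) underwent left thoracotomy at the fourth intercostal space. Flow in the left coronary artery branch was recorded with an electromagnetic flow meter and expressed as percent increase. Compound in 0.5% CMC (10 mg/mL) was given intraduodenally at 10 mg/kg. Values are mean ± SE, six experiments.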

[4] = system: Canis familiaris; experiment: Change in the mean blood pressure and hypotensive action was measured in dogs at 10 mg/kg dose, 120 min after id administration; assay type: functional, Canis lupus familiaris; conditions: route intraduodenal
Procedure, shortened: (§2)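 Dogs of 12-22 kg were anesthetized with pentobarbital sodium (35 mg/kg ip), given supportive respiration, and opened by left thoracotomy at the fourth intercostal space. Compound was suspended in 0.5% CMC (10 mg/mL) and given intraduodenally via cannula at 10 mg/kg. Blood pressure was taken by carotid cannula and pressure transducer, and heart rate from the ECG. Values are mean ± SE, six experiments.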

[5] = system: Canis familiaris; experiment: Change in the mean blood pressure and hypotensive action was measured in dogs at 10 mg/kg dose, 5 min after id administration; assay type: functional, Canis lupus familiaris; conditions: route intraduodenal; procedure, shortened: as §2
[6] = system: Canis familiaris; experiment: Change in the heart rate and hypotensive action was measured in dogs at 10 mg/kg dose, 30 min after id administration; assay type: functional, Canis lupus familiaris; conditions: route intraduodenal; procedure, shortened: as §2
[7] = system: Canis familiaris; experiment: Compound was tested for max increase in blood flow through circumflex branch of left coronary artery, 5 min after administration; assay type: functional, Canis lupus familiaris; procedure, shortened: as §1
[8] = species on record: Cavia porcellus; experiment: pA2 was measured as Calcium antagonistic activity
[9] = system: Canis familiaris; experiment: Change in the heart rate and hypotensive action was measured in dogs at 10 mg/kg dose, 5 min after id administration; assay type: functional, Canis lupus familiaris; conditions: route intraduodenal; procedure, shortened: as §2
[10] = system: Canis familiaris; experiment: Change in the mean blood pressure and hypotensive action was measured in dogs at 10 mg/kg dose, 30 min after id administration; assay type: functional, Canis lupus familiaris; conditions: route intraduodenal; procedure, shortened: as §2
[11] = system: Canis familiaris; experiment: Compound was tested for max increase in blood flow through cicumflex branch of left coronary artery, 60 min after administration; assay type: functional, Canis lupus familiaris; procedure, shortened: as §1
[12] = system: Canis familiaris; experiment: Change in the mean blood pressure and hypotensive action was measured in dogs at 10 mg/kg dose, 60 min after id administration; assay type: functional, Canis lupus familiaris; conditions: route intraduodenal; procedure, shortened: as §2
[13] = system: Canis familiaris; experiment: Change in the heart rate and hypotensive action was measured in dogs at 10 mg/kg dose, 120 min after id administration; assay type: functional, Canis lupus familiaris; conditions: route intraduodenal; procedure, shortened: as §2
[14] = system: Canis familiaris; experiment: Change in the heart rate and hypotensive action was measured in dogs at 10 mg/kg dose, 60 min after id administration; assay type: functional, Canis lupus familiaris; conditions: route intraduodenal; procedure, shortened: as §2
[15] = system: Canis familiaris; experiment: Compound was tested for max increase in blood flow through cicumflex branch of left coronary artery, 120 min after administration; assay type: functional, Canis lupus familiaris; procedure, shortened: as §1
[16] = system: Canis familiaris; experiment: Compound was tested for max increase in blood flow through cicumflex branch of left coronary artery, 5 min after administration; assay type: functional, Canis lupus familiaris; procedure, shortened: as §1

Which Increase [1] does the source give for `CCOP(=O)(Cc1ccc(-c2nc3ccc(OC(C)=O)cc3s2)cc1)OCC` here?
Its Increase is 56.7%.

Which Increase [1] does the source give for `CC(C)OP(=O)(Cc1ccc(-c2nc3ccccc3s2)cc1)OC(C)C` here?
The Increase was 75.6%.

With `CCOP(=O)(Cc1ccc(-c2nc3ccc(NC(C)=O)cc3s2)cc1)OCC` as the compound, how does the Increase [1] read?
Its Increase is 48.7%.

`CCOP(=O)(Cc1ccc(-c2nc3ccc([N+](=O)[O-])cc3s2)cc1)OCC` was tested. Which Increase [2] did it give?
Its Increase is “inactive”.

How did the Increase [2] turn out when `O=P(O)(O)Cc1ccc(-c2nc3ccccc3s2)cc1` was run?
Its Increase is “inactive”.

How did the Increase [3] turn out when `CCOP(=O)(Cc1ccc(-c2nc3ccccc3s2)cc1)OCC` [FOSTEDIL] was run?
Its Increase is 65.2%.

And the Change [4]?
Its Change is -13.3 mmHg.

And the Change [5]?
Its Change is -13.4 mmHg.

And the Change [6]?
Its Change is -18.3 beats min-1.

And the Increase [7]?
The Increase was 28.2%.

And the Kb [8]?
The Kb was 120 nM.

What about the Change [9] of the same compound?
Its Change is -6.9 beats min-1.

What about the Change [10] of the same compound?
The Change was -9.7 mmHg.

And the Increase [11]?
Its Increase is 87.5%.

And the Change [12]?
The Change was -12 mmHg.

What about the Increase [1] of the same compound?
Its Increase is 79.9%.

And the Change [13]?
Its Change is -18.7 beats min-1.

What about the Change [14] of the same compound?
The Change was -20.8 beats min-1.

What about the Increase [15] of the same compound?
The Increase was 91.8%.

`CCOP(=O)(Cc1ccc(-c2nc3cccc(O)c3s2)cc1)OCC` was tested. Which Increase [1] did it give?
The Increase was 20.6%.

How did the Increase [1] turn out when `CCOP(=O)(Cc1ccc(-c2nc3cc(OC(C)=O)ccc3s2)cc1)OCC` was run?
Its Increase is 23.2%.

With `COP(=O)(Cc1ccc(-c2nc3ccccc3s2)cc1)OC` as the compound, how does the Increase [1] read?
Its Increase is 34.8%.

Which Increase [2] does the source give for `CCOC(=O)Cc1ccc(-c2nc3ccccc3s2)cc1` here?
Its Increase is “inactive”.

For `CCCCOP(=O)(Cc1ccc(-c2nc3ccccc3s2)cc1)OCCCC`, which Increase [1] is on record?
Its Increase is 37.3%.

How did the Increase [1] turn out when `CCOP(=O)(Cc1ccc(-c2nc3ccc(Cl)cc3s2)cc1)OCC` was run?
Its Increase is 54.6%.

With `CCOP(=O)(Cc1ccc(-c2nc3cc(O)ccc3s2)cc1)OCC` as the compound, how does the Increase [1] read?
Its Increase is 49%.

Which Increase [1] does the source give for `COc1ccc(Cc2nccc3cc(OC)c(OC)cc23)cc1OC.Cl` [PAPAVERINE HYDROCHLORIDE] here?
Its Increase is 55.8%.

With `Cc1ccc(-c2nc3ccccc3s2)cc1` as the compound, how does the Increase [2] read?
Its Increase is “inactive”.

How did the Increase [1] turn out when `CCOP(=O)(Cc1ccc(-c2nc3ccc(OC)cc3s2)cc1)OCC` was run?
Its Increase is 20.1%.

How did the Increase [1] turn out when `CCOP(=O)(Cc1ccc(-c2nc3ccc(N)cc3s2)cc1)OCC.Cl` was run?
The Increase was 50%.

Which Increase [1] does the source give for `CCCOP(=O)(Cc1ccc(-c2nc3ccccc3s2)cc1)OCCC` here?
The Increase was 62.4%.

With `CCOP(=O)(Cc1ccc(-c2nc3cccc(OC(C)=O)c3s2)cc1)OCC` as the compound, how does the Increase [1] read?
The Increase was 71.7%.

Which Increase [1] does the source give for `CCOP(=O)(Cc1ccc(-c2nc3ccc(O)cc3s2)cc1)OCC` here?
Its Increase is 63.3%.

With `CCOP(=O)(Cc1ccc(-c2nc3ccc(C)cc3s2)cc1)OCC` as the compound, how does the Increase [1] read?
The Increase was 31.3%.

Which results are given for `COc1ccc([C@@H]2Sc3ccccc3N(CCN(C)C)C(=O)[C@@H]2OC(C)=O)cc1.Cl` [DILTIAZEM HYDROCHLORIDE]?
Increase [3]: 85.5%; Change [4]: -14.5 mmHg; Change [5]: -2.7 mmHg; Change [6]: -19.7 beats min-1; Increase [16]: 6.5%; Kb [8]: 417 nM; Change [9]: 3.2 beats min-1; Change [10]: -10.7 mmHg; Increase [11]: 89.4%; Change [12]: -13.8 mmHg; Increase [1]: 63.9%; Change [13]: -27.2 beats min-1; Change [14]: -29.2 beats min-1; Increase [15]: 74.6%
